This is an account of results in ChEMBL document CHEMBL4017499, “The Discovery of Novel Antimalarial Aminoxadiazoles as a Promising Nonendoperoxide Scaffold” (J Med Chem, 2017).

Data set [1] relates to Plasma. As to the kind of experiment: Drug metabolism in Swiss CD1 mouse assessed as 2-([3,4'-Bipyridine]-2'-carbonyl)-N-(4-(pyrrolidin-1-ylmethyl)-phenyl)hydrazinecarboxamide in plasma at 300 to 500 mg/kg, po by HPLC analysis. The format is ADME, organism-based. The following applies: in vivo. Put shortly: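 Mice given high oral doses (250/300 and 500 mg/kg); plasma analysed by HPLC for parent compound and breakdown products, expressed as percentage levels.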

Data set [2] concerns Plasmodium falciparum. As to the kind of experiment: Ratio of IC50 for chloroquine/pyrimethamine-resistant Plasmodium falciparum V1/S infected in red blood cells to IC50 for wild type Plasmodium falciparum 3D7A infected in red blood cells. It is filed as functional.
Data set [3] is described as follows: Chemical stability of compound in SGF media at pH 1.6 after 24 hrs. It is filed as physicochemical. The conditions noted are these: simulated gi fluid, pH 1.6, 24 h. Put shortly: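 Stability in simulated gastric fluid at pH 1.6, held at 37 °C for up to 24 h; checked for degradation products.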
The nature of data set [4]: Ratio of TC50 for human HepG2 to IC50 for antiplasmodial activity against Plasmodium falciparum 3D7A infected in red blood cells. Put shortly:
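Denominator is the asexual P. falciparum 3D7A IC50 from a [3H]hypoxanthine incorporation assay, using two or three independent biological replicates. Numerator is the 50% toxicity value in HepG2 cells, expressed as Tox50/Pf 3D7 IC50.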

In data set [5] the test system is Mus musculus. As to the kind of experiment: Toxicity in Swiss CD1 mouse assessed as effect on organ weight at 300 to 500 mg/kg, po measured up to 24 hrs post dose by Irwin test. The format is organism-based. The following applies: in vivo. Put shortly:
(§1)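 Female Swiss CD-1 mice given oral doses of 300 and 500 mg/kg; in-life observations, body weight evolution, relative organ weight, hematology and clinical chemistry recorded; plasma exposure measured at the highest dose; two independent experiments.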

The test system of data set [6] is Plasmodium falciparum. As to the kind of experiment: Antiplasmodial activity against Plasmodium falciparum 3D7A infected in red blood cells preincubated for 24 hrs followed by [3H]-hypoxanthine addition measured after 24 hrs by scintillation counting. The format is functional, cell-based. Put shortly:
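Whole-cell growth assay on sensitive P. falciparum strain 3D7A by [3H]hypoxanthine incorporation; two or three independent biological replicates per value.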

The nature of data set [7]: Lipophilicity, log D of compound at pH 7.4 by chromatographic method. It is filed as physicochemical. The following applies: buffer.
A short description of data set [8]: Solubility of the compound in fasted state stimulated intestinal fluid at pH 6.5 by HPLC analysis. It is filed as physicochemical. The conditions noted are these: fasted state simulated intestinal fluid. Put shortly: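 Solubility measured in fasted state simulated intestinal fluid, pH 6.5.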
Data set [9] is described as follows: Ratio of IC50 for chloroquine/pyrimethamine-resistant Plasmodium falciparum Dd2 infected in red blood cells to IC50 for wild type Plasmodium falciparum 3D7A infected in red blood cells. It is filed as functional.
Data set [10] can be described thus: AUC in Swiss CD1 mouse plasma at 500 mg/kg, po. It is filed as ADME, organism-based. Put shortly: as §1
Data set [11] deals with Plasmodium falciparum. As to the kind of experiment: Ratio of IC50 for chloroquine/pyrimethamine/atovaquone-resistant Plasmodium falciparum Tm90C2B infected in red blood cells to IC50 for wild type Plasmodium falciparum 3D7A infected in red blood cells. It is filed as functional.
In data set [12] the test system is Mus musculus. As to the kind of experiment: Toxicity in Swiss CD1 mouse assessed as passivity at 500 mg/kg, po measured up to 24 hrs post dose by Irwin test. The format is organism-based. The conditions noted are these: in vivo.
In data set [13] the test system is Mus musculus. As to the kind of experiment: Toxicity in Swiss CD1 mouse assessed as effect on in life observation at 300 to 500 mg/kg, po measured up to 24 hrs post dose by Irwin test. It is filed as organism-based. The following applies: in vivo. Put shortly: as §1
For data set [14], the system named is Mus musculus. As to the kind of experiment: Toxicity in Swiss CD1 mouse assessed as effect on body weight evolution at 300 to 500 mg/kg, po measured up to 24 hrs post dose by Irwin test. It is filed as organism-based. The conditions noted are these: in vivo. Put shortly:
as §1

Data set [15] can be described thus: Ratio of IC50 for chloroquine-resistant Plasmodium falciparum 2B12 infected in red blood cells to IC50 for wild type Plasmodium falciparum […] infected in red blood cells. It is filed as functional.
Data set [16] relates to Plasmodium falciparum. As to the kind of experiment: Antimalarial activity against Plasmodium falciparum 3D7 0087/N9 infected in po dosed SCID mouse assessed as reduction in parasitemia administered 3 days post infection dosed once a day for four consecutive days measured after 7 days. The conditions noted are these: 3D7 0087/N9, po. The format is functional. Put shortly:
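SCID mice engrafted with human parasite P. falciparum Pf 3D70087/N9; oral dosing started 3 days after infection, once daily for four consecutive days; parasitemia compared with untreated controls.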

On to `c1cncc(-c2ccnc(-c3nnc(Nc4ccc(CN5CCCC5)cc4)o3)c2)c1`, for which the Drug metabolism entry in data set [1] is on record as “Metabolite_Detected”. The “Ratio IC50” value in data set [2], in data set [9], in data set [11] and in data set [15] was 1 in each case. Further, the Stability entry in data set [3] is “Stable”. The Ratio in data set [4] is listed as greater than 1000. For the same compound, the Activity entry in data set [5] was “Non-Toxic”; in data set [12], “Toxic”; in [13] it was “Non-Toxic”; in data set [14] it was “Non-Toxic”. Inhibition in [6] was half-maximal at 20 nM (IC50). In data set [7], this compound showed a chromatographic logD of 1.3. Moreover, in data set [8], the solubility is greater than 1000 µg/mL. The compound further gave an AUC in [10] of 68900 ng·h/mL. Also, in [16], the ED90 amounted to 12.4 mg/kg.

As a reminder, the IC50 is the concentration at which inhibition is half-maximal. Higher therefore signals weaker potency. What is called chromatographic logD is a lipophilicity value derived from retention on a column. Read a low chromatographic logD as a more hydrophilic compound. For orientation: solubility means how much of the substance goes into solution per volume. Lower therefore signals little dissolved substance. A word on the AUC: it is the area under the concentration-time curve, a measure of exposure. The low end stands for low exposure, the high end for high exposure.
